# Active and inactive are the calls of the source. No cut-off for these calls is given here.
# Tested on: not listed separately
# Assay: Selectivity index, ratio of CC50 for HEK293T cells to IC50 for chloroquine-resistant Plasmodium falciparum W2
# Format: functional, HEK-293T
# Details: not given
# In short: (§1)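 SI taken as in vitro cytotoxicity IC50 on HEK293T or NIH3T3 cells divided by the P. falciparum W2 growth-inhibition IC50.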
row,SMILES,Ratio CC50/IC50
1,CC(C)CN(NC(=O)C1CCC2(CC1)OOC1(OO2)C2CC3CC(C2)CC1C3)c1ccnc(C#N)n1 (stereo not given),>2114
2,N#Cc1ncc(Br)c(N(NC(=O)C2CCC3(CC2)OOC2(OO3)C3CC4CC(C3)CC2C4)C2CCCCC2)n1 (stereo not given),>4464
3,CC(C)CN(NC(=O)C1CCC2(CC1)OOC1(OO2)C2CC3CC(C2)CC1C3)c1nc(C#N)ncc1Cl (stereo not given),>2959
4,CC(C)CN(NC(=O)C1CCC(=O)CC1)c1nc(C#N)ncc1Br,>2079
5,CC(C)CN(NC(=O)C1CCC2(CC1)OOC1(OO2)C2CC3CC(C2)CC1C3)c1cc(Cl)nc(C#N)n1 (stereo not given),>2045

# Tested on: Plasmodium berghei
# Assay: Antiplasmodial activity against liver stage Plasmodium berghei infected in human HuH7 cells assessed as decrease in parasite load at 10 uM treated for 1 hr prior to infection measured after 48 hrs by luciferase luminescence assay
# Details: Huh-7
row,SMILES,Activity
1,CC(C)CN(NC(=O)C1CCC(=O)CC1)c1nc(C#N)ncc1Br,Active

# Tested on: Plasmodium falciparum
# Assay: Antiplasmodial activity against chloroquine-resistant Plasmodium falciparum W2 after 48 hrs by FACS analysis
# Format: functional, organism-based
# Details: W2, 48 h
# In short: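 Synchronized ring-stage parasites cultured 48 h with multiple compound concentrations (from 1000× DMSO stocks) in RPMI 1640 with 10% human serum. Fixed in 1% formaldehyde/PBS pH 7.4 for 48 h at room temperature, stained with YOYO-1 (1 nM) in 0.1% Triton X-100/PBS. Parasitemia read by flow cytometry; IC50 from curve fits of percentage of control parasitemia.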
row,SMILES,IC50 [nM]
1,CC(C)CN(NC(=O)C1CCC2(CC1)OOC1(OO2)C2CC3CC(C2)CC1C3)c1ccnc(C#N)n1 (stereo not given),47.3
2,N#Cc1ncc(Br)c(N(NC(=O)C2CCC3(CC2)OOC2(OO3)C3CC4CC(C3)CC2C4)C2CCCCC2)n1 (stereo not given),22.4
3,CC(C)CN(NC(=O)C1CCC2(CC1)OOC1(OO2)C2CC3CC(C2)CC1C3)c1nc(C#N)ncc1Cl (stereo not given),33.8
4,CC(C)CN(NC(=O)C1CCC(=O)CC1)c1nc(C#N)ncc1Br,48.1
5,CC(C)CN(NC(=O)C1CCC2(CC1)OOC1(OO2)C2CC3CC(C2)CC1C3)c1cc(Cl)nc(C#N)n1 (stereo not given),48.9

# Tested on: Plasmodium berghei
# Assay: Antiplasmodial activity against Plasmodium berghei ANKA infected in C57Bl/6J mouse assessed as parasitemia level at 30 mg/kg/day, ip qd for 5 days measured on day 18 post-infection by microscopic/flow cytometric analysis
# Format: functional
# Details: route intraperitoneal
# In short: (§2)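 C57Bl/6J mice infected intraperitoneally with 2 × 10^6 GFP-expressing P. berghei ANKA-infected erythrocytes. Treatment started at parasitemia ca. 3.9% (day 4 postinfection): 30 mg/kg bw once daily ip for 5 days. Controls received equivalent drug vehicle. Parasitemia was followed daily by microscopy and flow cytometry; disease symptoms and survival were also recorded daily.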
row,SMILES,Activity [%]
1,CC(C)CN(NC(=O)C1CCC2(CC1)OOC1(OO2)C2CC3CC(C2)CC1C3)c1nc(C#N)ncc1Cl (stereo not given),51

# Tested on: Plasmodium berghei
# Assay: Antiplasmodial activity against Plasmodium berghei ANKA infected in C57Bl/6J mouse assessed as survival at 30 mg/kg/day, ip qd for 5 days measured on day 18 post-infection
# Format: functional, organism-based
# Details: not given
# In short: as §2
row,SMILES,Activity
1,CC(C)CN(NC(=O)C1CCC2(CC1)OOC1(OO2)C2CC3CC(C2)CC1C3)c1nc(C#N)ncc1Cl (stereo not given),Active

# Tested on: Plasmodium falciparum
# Assay: Antiplasmodial activity against atovaquone-resistant Plasmodium falciparum FCR3 after 48 hrs by FACS analysis
# Format: functional, organism-based
# Details: FCR3, 48 h
row,SMILES,IC50 [nM]
1,CC(C)CN(NC(=O)C1CCC2(CC1)OOC1(OO2)C2CC3CC(C2)CC1C3)c1ccnc(C#N)n1 (stereo not given),30.3
2,N#Cc1ncc(Br)c(N(NC(=O)C2CCC3(CC2)OOC2(OO3)C3CC4CC(C3)CC2C4)C2CCCCC2)n1 (stereo not given),81.2
3,CC(C)CN(NC(=O)C1CCC2(CC1)OOC1(OO2)C2CC3CC(C2)CC1C3)c1nc(C#N)ncc1Cl (stereo not given),53.3
4,CC(C)CN(NC(=O)C1CCC2(CC1)OOC1(OO2)C2CC3CC(C2)CC1C3)c1cc(Cl)nc(C#N)n1 (stereo not given),37.7

# Tested on: not listed separately
# Assay: Cytotoxicity against mouse NIH/3T3 cells
# Format: cell-based, NIH3T3
# Details: not given
row,SMILES,CC50 [nM]
1,CC(C)CN(NC(=O)C1CCC2(CC1)OOC1(OO2)C2CC3CC(C2)CC1C3)c1ccnc(C#N)n1 (stereo not given),900
2,N#Cc1ncc(Br)c(N(NC(=O)C2CCC3(CC2)OOC2(OO3)C3CC4CC(C3)CC2C4)C2CCCCC2)n1 (stereo not given),1400
3,CC(C)CN(NC(=O)C1CCC2(CC1)OOC1(OO2)C2CC3CC(C2)CC1C3)c1nc(C#N)ncc1Cl (stereo not given),4500
4,CC(C)CN(NC(=O)C1CCC(=O)CC1)c1nc(C#N)ncc1Br,> 100000
5,CC(C)CN(NC(=O)C1CCC2(CC1)OOC1(OO2)C2CC3CC(C2)CC1C3)c1cc(Cl)nc(C#N)n1 (stereo not given),1700

# Tested on: not listed separately
# Assay: Selectivity index, ratio of CC50 for mouse NIH/3T3 cells to IC50 for chloroquine-resistant Plasmodium falciparum W2
# Format: functional
# Details: not given
# In short: as §1
row,SMILES,Ratio CC50/IC50
1,CC(C)CN(NC(=O)C1CCC2(CC1)OOC1(OO2)C2CC3CC(C2)CC1C3)c1ccnc(C#N)n1 (stereo not given),19
2,N#Cc1ncc(Br)c(N(NC(=O)C2CCC3(CC2)OOC2(OO3)C3CC4CC(C3)CC2C4)C2CCCCC2)n1 (stereo not given),63
3,CC(C)CN(NC(=O)C1CCC2(CC1)OOC1(OO2)C2CC3CC(C2)CC1C3)c1nc(C#N)ncc1Cl (stereo not given),133
4,CC(C)CN(NC(=O)C1CCC(=O)CC1)c1nc(C#N)ncc1Br,>2079
5,CC(C)CN(NC(=O)C1CCC2(CC1)OOC1(OO2)C2CC3CC(C2)CC1C3)c1cc(Cl)nc(C#N)n1 (stereo not given),35

# Tested on: Plasmodium falciparum
# Assay: Inhibition of falcipain-2-mediated hemoglobin degradation in ring stage Plasmodium falciparum assessed as development of swollen digestive vacuoles at 123 nM after 24 hrs
# Details: not given
# In short: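 Cultured parasites exposed to 123 nM compound for 24 h starting at ring stage. Examined for swollen digestive vacuoles with erythrocyte-cytoplasm staining characteristics.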
row,SMILES,inhibition
1,CC(C)CN(NC(=O)C1CCC2(CC1)OOC1(OO2)C2CC3CC(C2)CC1C3)c1ccnc(C#N)n1 (stereo not given),inactive
2,N#Cc1ncc(Br)c(N(NC(=O)C2CCC3(CC2)OOC2(OO3)C3CC4CC(C3)CC2C4)C2CCCCC2)n1 (stereo not given),Active
3,CC(C)CN(NC(=O)C1CCC2(CC1)OOC1(OO2)C2CC3CC(C2)CC1C3)c1nc(C#N)ncc1Cl (stereo not given),Active
4,CC(C)CN(NC(=O)C1CCC(=O)CC1)c1nc(C#N)ncc1Br,Active
5,CC(C)CN(NC(=O)C1CCC2(CC1)OOC1(OO2)C2CC3CC(C2)CC1C3)c1cc(Cl)nc(C#N)n1 (stereo not given),inactive

# Tested on: not listed separately
# Assay: Inhibition of Plasmodium falciparum recombinant falcipain-2 after 30 mins by spectrofluorometric analysis
# Details: not given
# In short: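 Recombinant falcipain-2 (~1 nM) preincubated 30 min at room temperature with inhibitor (from 100× DMSO stocks) in 100 mM sodium acetate pH 5.5, 10 mM dithiothreitol. Then Z-Leu-Arg-AMC substrate added (final 25 μM). Fluorescence monitored continuously for 30 min at room temperature; IC50 from activity plots.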
row,SMILES,IC50 [nM]
1,CC(C)CN(NC(=O)C1CCC2(CC1)OOC1(OO2)C2CC3CC(C2)CC1C3)c1ccnc(C#N)n1 (stereo not given),909
2,N#Cc1ncc(Br)c(N(NC(=O)C2CCC3(CC2)OOC2(OO3)C3CC4CC(C3)CC2C4)C2CCCCC2)n1 (stereo not given),25.3
3,CC(C)CN(NC(=O)C1CCC2(CC1)OOC1(OO2)C2CC3CC(C2)CC1C3)c1nc(C#N)ncc1Cl (stereo not given),3.4
4,CC(C)CN(NC(=O)C1CCC(=O)CC1)c1nc(C#N)ncc1Br,58.4
5,CC(C)CN(NC(=O)C1CCC2(CC1)OOC1(OO2)C2CC3CC(C2)CC1C3)c1cc(Cl)nc(C#N)n1 (stereo not given),978

# Tested on: Plasmodium berghei
# Assay: Antiplasmodial activity against liver stage Plasmodium berghei infected in human HuH7 cells assessed as decrease in parasite load at 2 uM treated for 1 hr prior to infection measured after 48 hrs by luciferase luminescence assay
# Details: Huh-7
row,SMILES,Activity
1,CC(C)CN(NC(=O)C1CCC(=O)CC1)c1nc(C#N)ncc1Br,Active

# Tested on: not listed separately
# Assay: Half life of the compound in 18 equiv of FeSO4 in aqueous acetonitrile assessed as N'-(5-bromo-2-cyanopyrimidin-4-yl)-N'-isobutyl-4-oxocyclohexanecarbohydrazide level by LC-MS analysis
# Format: physicochemical
# Details: buffer
# In short: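 Aqueous solution of compound treated with high concentration of iron(II) sulfate; mixture analysed by LCMS. Decomposition to the ketone product fitted to first-order decay kinetics to give the half-life.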
row,SMILES,t1/2 [h]
1,CC(C)CN(NC(=O)C1CCC2(CC1)OOC1(OO2)C2CC3CC(C2)CC1C3)c1nc(C#N)ncc1Cl (stereo not given),5.1

# Tested on: not listed separately
# Assay: Cytotoxicity against HEK293T cells
# Format: cell-based, HEK-293T
# Details: human
row,SMILES,CC50 [nM]
1,CC(C)CN(NC(=O)C1CCC2(CC1)OOC1(OO2)C2CC3CC(C2)CC1C3)c1ccnc(C#N)n1 (stereo not given),> 100000
2,N#Cc1ncc(Br)c(N(NC(=O)C2CCC3(CC2)OOC2(OO3)C3CC4CC(C3)CC2C4)C2CCCCC2)n1 (stereo not given),> 100000
3,CC(C)CN(NC(=O)C1CCC2(CC1)OOC1(OO2)C2CC3CC(C2)CC1C3)c1nc(C#N)ncc1Cl (stereo not given),> 100000
4,CC(C)CN(NC(=O)C1CCC(=O)CC1)c1nc(C#N)ncc1Br,> 100000
5,CC(C)CN(NC(=O)C1CCC2(CC1)OOC1(OO2)C2CC3CC(C2)CC1C3)c1cc(Cl)nc(C#N)n1 (stereo not given),> 100000

# Tested on: Plasmodium berghei
# Assay: Antiplasmodial activity against Plasmodium berghei ANKA infected in C57Bl/6J mouse assessed as parasitemia level at 30 mg/kg/day, ip qd for 5 days measured on day 8 post-infection by microscopic/flow cytometric analysis
# Format: functional, organism-based
# Details: not given
# In short: as §2
row,SMILES,Activity
1,CC(C)CN(NC(=O)C1CCC2(CC1)OOC1(OO2)C2CC3CC(C2)CC1C3)c1nc(C#N)ncc1Cl (stereo not given),Active

# Tested on: Plasmodium falciparum
# Assay: Antiplasmodial activity against chloroquine-sensitive Plasmodium falciparum 3D7 after 48 hrs by FACS analysis
# Format: functional, organism-based
# Details: 3D7, 48 h
row,SMILES,IC50 [nM]
1,CC(C)CN(NC(=O)C1CCC2(CC1)OOC1(OO2)C2CC3CC(C2)CC1C3)c1ccnc(C#N)n1 (stereo not given),13.1
2,N#Cc1ncc(Br)c(N(NC(=O)C2CCC3(CC2)OOC2(OO3)C3CC4CC(C3)CC2C4)C2CCCCC2)n1 (stereo not given),78.5
3,CC(C)CN(NC(=O)C1CCC2(CC1)OOC1(OO2)C2CC3CC(C2)CC1C3)c1nc(C#N)ncc1Cl (stereo not given),80.9
4,CC(C)CN(NC(=O)C1CCC(=O)CC1)c1nc(C#N)ncc1Br,48.2
5,CC(C)CN(NC(=O)C1CCC2(CC1)OOC1(OO2)C2CC3CC(C2)CC1C3)c1cc(Cl)nc(C#N)n1 (stereo not given),28.4

# From ChEMBL document CHEMBL3286314, “Tetraoxane-pyrimidine nitrile hybrids as dual stage antimalarials” (J Med Chem, 2014)
